From ChEMBL document CHEMBL4819032, “Structure-based design of highly selective 2,4,5-trisubstituted pyrimidine CDK9 inhibitors as anti-cancer agents” (Eur J Med Chem, 2021)
Each block holds one compound with its values, some of them ahead of it.

Experiments:
CDK9/cyclin T1 = CDK9/cyclin T1 (Homo sapiens, UniProt P50750); experiment: Inhibition of recombinant human full length CDK9/Cyclin T1 using KTFCGTPEYLAPEVRREPRILSEEEQEMFRDFDYIADWC as substrate incubated for 40 mins in presence of [gamma-33P]-ATP by scintillation counting method; format: protein-complex assay
Chain of CDK9/cyclin T1 (O60563 whole entry): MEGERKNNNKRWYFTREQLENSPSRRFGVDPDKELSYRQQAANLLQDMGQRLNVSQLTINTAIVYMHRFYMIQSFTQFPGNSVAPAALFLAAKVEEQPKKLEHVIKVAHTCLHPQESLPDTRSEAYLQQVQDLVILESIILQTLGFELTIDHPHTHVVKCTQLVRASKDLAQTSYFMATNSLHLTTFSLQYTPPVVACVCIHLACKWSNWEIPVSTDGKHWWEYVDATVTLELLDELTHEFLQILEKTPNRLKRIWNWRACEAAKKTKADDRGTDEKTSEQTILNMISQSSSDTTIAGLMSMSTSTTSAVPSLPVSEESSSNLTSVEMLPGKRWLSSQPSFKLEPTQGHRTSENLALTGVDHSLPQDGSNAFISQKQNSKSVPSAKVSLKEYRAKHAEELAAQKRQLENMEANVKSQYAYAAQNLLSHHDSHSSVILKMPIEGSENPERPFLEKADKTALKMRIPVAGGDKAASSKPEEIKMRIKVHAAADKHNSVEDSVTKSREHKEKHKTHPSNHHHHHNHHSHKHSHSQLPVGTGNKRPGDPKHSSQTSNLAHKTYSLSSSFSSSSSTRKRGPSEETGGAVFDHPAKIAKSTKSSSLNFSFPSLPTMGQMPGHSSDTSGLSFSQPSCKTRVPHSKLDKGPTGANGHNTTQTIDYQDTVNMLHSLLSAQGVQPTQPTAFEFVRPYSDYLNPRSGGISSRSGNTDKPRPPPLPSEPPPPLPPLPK
Chain of CDK9/cyclin T1 (P50750 whole entry): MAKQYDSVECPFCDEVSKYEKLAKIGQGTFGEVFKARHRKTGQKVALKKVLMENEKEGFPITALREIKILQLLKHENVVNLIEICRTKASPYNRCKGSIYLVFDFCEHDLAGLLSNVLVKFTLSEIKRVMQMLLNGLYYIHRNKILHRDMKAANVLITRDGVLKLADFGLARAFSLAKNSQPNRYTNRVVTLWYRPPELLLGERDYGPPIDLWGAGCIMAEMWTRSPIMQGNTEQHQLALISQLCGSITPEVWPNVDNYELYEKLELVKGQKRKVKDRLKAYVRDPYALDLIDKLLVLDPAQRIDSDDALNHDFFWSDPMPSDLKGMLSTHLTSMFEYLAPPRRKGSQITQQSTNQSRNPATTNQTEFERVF
Summary of the method: (§1)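 Radiometric kinase assay with ATP at each kinase's Km(app). IC50 values come from 10-point dose-response curves, and apparent Ki is calculated from IC50 and the kinase's Km(ATP).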

CDK2/Cyclin A2 = CDK2/Cyclin A2 (Homo sapiens, UniProt P24941); experiment: Inhibition of recombinant human full length CDK2/Cyclin A using histone H1 as substrate incubated for 40 mins in presence of [gamma-33P]-ATP by scintillation counting method; format: protein-complex assay
Homo sapiens [1] = species on record: Homo sapiens; experiment: Selectivity index, ratio of Ki for inhibition of recombinant human full length CDK2/Cyclin A to Ki for inhibition of recombinant human full length CDK9/Cyclin T1
Summary of the method: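 Ratio of apparent Ki values for the two CDK/cyclin complexes. Each Ki is derived from an IC50 (10-point radiometric dose-response, ATP at Km(app)) using the kinase's Km(ATP). The selectivity index is defined as Ki(CDK2)/Ki(CDK9).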

HCT-116 = experiment: Growth inhibition of human HCT-116 cells after 48 hrs by MTT assay; format: functional
MCF7 = experiment: Growth inhibition of human MCF7 cells after 48 hrs by MTT assay; format: functional
[2] = molecular target: Cyclin-dependent kinase 1/cyclin B1 (Homo sapiens, UniProt P06493); experiment: Inhibition of recombinant human full length CDK1/Cyclin B using histone H1 as substrate incubated for 40 mins in presence of [gamma-33P]-ATP by scintillation counting method; format: protein-complex assay; summary of the method: as §1
Chain of Cyclin-dependent kinase 1/cyclin B1 (P06493 whole entry): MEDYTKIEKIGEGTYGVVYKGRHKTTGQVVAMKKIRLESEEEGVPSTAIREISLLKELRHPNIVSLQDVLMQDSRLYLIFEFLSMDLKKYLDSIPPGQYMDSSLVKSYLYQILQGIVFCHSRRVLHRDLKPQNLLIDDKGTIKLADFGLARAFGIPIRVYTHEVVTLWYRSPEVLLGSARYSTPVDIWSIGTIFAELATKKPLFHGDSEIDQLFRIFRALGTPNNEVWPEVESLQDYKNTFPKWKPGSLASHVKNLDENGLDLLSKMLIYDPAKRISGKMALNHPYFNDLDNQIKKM
Chain of Cyclin-dependent kinase 1/cyclin B1 (P14635 whole entry, further chain): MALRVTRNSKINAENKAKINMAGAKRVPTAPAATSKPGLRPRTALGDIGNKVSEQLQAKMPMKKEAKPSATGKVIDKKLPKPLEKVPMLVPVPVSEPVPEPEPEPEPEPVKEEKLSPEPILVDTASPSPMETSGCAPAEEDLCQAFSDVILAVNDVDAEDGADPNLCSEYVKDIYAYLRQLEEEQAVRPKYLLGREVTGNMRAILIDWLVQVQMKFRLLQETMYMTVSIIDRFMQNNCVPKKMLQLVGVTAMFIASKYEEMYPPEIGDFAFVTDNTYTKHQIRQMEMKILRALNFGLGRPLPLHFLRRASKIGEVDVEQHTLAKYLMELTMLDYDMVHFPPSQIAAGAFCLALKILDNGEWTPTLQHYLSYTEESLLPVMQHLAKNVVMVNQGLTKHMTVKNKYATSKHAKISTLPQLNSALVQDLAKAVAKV

[3] = molecular target: Cyclin-dependent kinase 7/ cyclin H (Homo sapiens, UniProt P50613); experiment: Inhibition of recombinant human full length CDK7/Cyclin H using peptide as substrate incubated for 40 mins in presence of [gamma-33P]-ATP by scintillation counting method; format: protein-complex assay; summary of the method: as §1
Chain of Cyclin-dependent kinase 7/ cyclin H (P51946 whole entry): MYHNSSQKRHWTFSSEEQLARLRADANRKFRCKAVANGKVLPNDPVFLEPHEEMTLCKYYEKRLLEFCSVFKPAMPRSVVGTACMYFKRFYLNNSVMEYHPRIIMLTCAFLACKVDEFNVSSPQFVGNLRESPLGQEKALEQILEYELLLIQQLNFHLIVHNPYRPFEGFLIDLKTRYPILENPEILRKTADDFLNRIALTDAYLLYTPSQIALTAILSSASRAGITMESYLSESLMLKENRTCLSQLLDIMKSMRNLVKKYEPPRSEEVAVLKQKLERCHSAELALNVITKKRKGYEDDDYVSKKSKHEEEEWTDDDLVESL
Chain of Cyclin-dependent kinase 7/ cyclin H (P50613 whole entry): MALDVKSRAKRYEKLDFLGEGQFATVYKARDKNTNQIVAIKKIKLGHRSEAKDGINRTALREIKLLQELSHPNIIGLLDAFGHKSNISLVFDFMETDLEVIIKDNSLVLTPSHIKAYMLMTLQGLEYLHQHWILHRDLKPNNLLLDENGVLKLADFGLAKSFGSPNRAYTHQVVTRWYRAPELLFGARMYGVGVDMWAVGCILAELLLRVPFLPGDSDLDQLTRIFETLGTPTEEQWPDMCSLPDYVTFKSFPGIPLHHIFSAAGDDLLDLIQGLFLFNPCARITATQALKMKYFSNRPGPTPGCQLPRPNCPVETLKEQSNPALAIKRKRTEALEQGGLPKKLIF

Homo sapiens [4] = species on record: Homo sapiens; experiment: Selectivity index, ratio of Ki for inhibition of recombinant human full length […]
[5] = Growth inhibition of patient derived CLL cells after 48 hrs by annexin V-FITC staining based flow cytometric analysis; format: functional; details: Homo sapiens, CLL-CII
Summary of the method: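 Freshly isolated primary CLL cells (10⁶/mL) in RPMI with 10% foetal calf serum, L-glutamine, penicillin and streptomycin, 37 °C, 5% CO₂, exposed to inhibitor for 48 h. Cells labelled with CD19-APC and annexin V-FITC; apoptosis quantified by flow cytometry in CD19+ cells. LD50 is the concentration killing 50% of CLL cells.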

HT-29 = experiment: Growth inhibition of human HT-29 cells after 48 hrs by MTT assay; format: functional
MDA-MB-468 = experiment: Growth inhibition of human MDA-MB-468 cells after 48 hrs by MTT assay; format: functional
A549 = experiment: Growth inhibition of human A549 cells after 48 hrs by MTT assay; format: functional
A2780 = experiment: Growth inhibition of human A2780 cells after 48 hrs by MTT assay; format: functional
HeLa = experiment: Growth inhibition of human HeLa cells after 48 hrs by MTT assay; format: functional
MIA PaCa-2 = experiment: Growth inhibition of human MIA PaCa-2 cells after 48 hrs by MTT assay; format: functional

SMILES: CNc1nc(C)c(-c2nc(Nc3cc(N4CCN(C(C)=O)CC4)cc(N4CCN(C(C)=O)CC4)c3)ncc2C)s1
- Ki (CDK9/cyclin T1): 0.043 µM
- Ki (CDK2/Cyclin A2): 1.37 µM
- Ratio Ki (Homo sapiens [1]): 32
- GI50 (HCT-116): 0.78 µM
- GI50 (MCF7): 2 µM

SMILES: CNc1nc(C)c(-c2ccnc(Nc3cc(N4CCOCC4)cc(N4CCOCC4)c3)n2)s1
- Ki (CDK9/cyclin T1): 0.047 µM
- Ki (CDK2/Cyclin A2): 0.831 µM
- Ratio Ki (Homo sapiens [1]): 18
- GI50 (HCT-116): 0.34 µM
- GI50 (MCF7): 0.38 µM

SMILES: CNc1nc(C)c(-c2nc(Nc3cccc(N4CCCNCC4)c3)ncc2C)s1
- GI50 [5]: 0.81 µM
- Ki (CDK9/cyclin T1): 0.008 µM
- Ki (CDK2/Cyclin A2): 1.24 µM
- Ratio Ki (Homo sapiens [1]): 156
- GI50 (HCT-116): 1.37 µM
- GI50 (MCF7): 0.87 µM
- Ki [2]: 0.785 µM
- Ki [3]: 0.089 µM
- Ratio Ki (Homo sapiens [4]): 100

SMILES: CNc1nc(C)c(-c2nc(Nc3cccc(N4CCNCC4)c3)ncc2C(F)(F)F)s1
- Ki (CDK9/cyclin T1): 0.049 µM
- Ki (CDK2/Cyclin A2): 1.93 µM
- Ratio Ki (Homo sapiens [1]): 40
- GI50 (HCT-116): 4.05 µM
- GI50 (MCF7): 3.05 µM

SMILES: CNc1nc(C2CC2)c(-c2ccnc(Nc3cccc(C(=O)NC4CCN(C)CC4)c3)n2)s1
- Ki (CDK9/cyclin T1): 0.04 µM
- Ki (CDK2/Cyclin A2): 0.128 µM
- Ratio Ki (Homo sapiens [1]): 3
- GI50 (HCT-116): 0.77 µM
- GI50 (MCF7): 1.95 µM

SMILES: CN1CC[C@H](c2c(O)cc(O)c3c(=O)cc(-c4ccccc4Cl)oc23)[C@H](O)C1 [ALVOCIDIB]
- GI50 (HCT-116): 0.056 µM
- GI50 (MCF7): 0.092 µM
- GI50 (HT-29): 0.131 µM
- GI50 (MDA-MB-468): 0.096 µM
- GI50 (A549): 0.145 µM
- GI50 (A2780): 0.064 µM
- GI50 (HeLa): 0.043 µM
- GI50 (MIA PaCa-2): 0.078 µM

SMILES: CNc1nc(C)c(-c2nc(Nc3cc(N4CCN(C(C)=O)CC4)cc(N4CCN(C(C)=O)CC4)c3)ncc2C#N)s1
- Ki (CDK9/cyclin T1): 0.021 µM
- Ki (CDK2/Cyclin A2): 0.248 µM
- Ratio Ki (Homo sapiens [1]): 12
- GI50 (HCT-116): 0.7 µM
- GI50 (MCF7): 2.4 µM

SMILES: C=Cc1cnc(Nc2cccc(N3CCOCC3)c2)nc1-c1sc(NC)nc1C
- Ki (CDK9/cyclin T1): 0.062 µM
- Ki (CDK2/Cyclin A2): 0.503 µM
- Ratio Ki (Homo sapiens [1]): 8
- GI50 (HCT-116): > 5 µM
- GI50 (MCF7): > 5 µM

SMILES: CNc1ncc(-c2ccnc(Nc3cccc(N4CCCNCC4)c3)n2)s1
- Ki (CDK9/cyclin T1): 0.003 µM
- Ki (CDK2/Cyclin A2): 0.022 µM
- Ratio Ki (Homo sapiens [1]): 7
- GI50 (HCT-116): 0.08 µM
- GI50 (MCF7): 0.06 µM

SMILES: CNc1nc(C)c(-c2nc(Nc3cccc(N4CCCCCC4)c3)ncc2C#N)s1
- Ki (CDK9/cyclin T1): 0.006 µM
- Ki (CDK2/Cyclin A2): 0.044 µM
- Ratio Ki (Homo sapiens [1]): 7
- GI50 (HCT-116): 1.54 µM
- GI50 (MCF7): 4.13 µM

SMILES: CNc1nc(C)c(-c2nc(Nc3cc(C)cc(N4CCCCCC4)c3)ncc2C#N)s1
- Ki (CDK9/cyclin T1): 0.025 µM
- Ki (CDK2/Cyclin A2): 0.052 µM
- Ratio Ki (Homo sapiens [1]): 2
- GI50 (HCT-116): 4.05 µM
- GI50 (MCF7): 7.04 µM

SMILES: CNc1nc(C)c(-c2nc(Nc3cc(N4CCOCC4)cc(N4CCOCC4)c3)ncc2C#N)s1
- Ki (CDK9/cyclin T1): 0.009 µM
- Ki (CDK2/Cyclin A2): 0.055 µM
- Ratio Ki (Homo sapiens [1]): 6
- GI50 (HCT-116): 0.02 µM
- GI50 (MCF7): 0.09 µM

SMILES: CNc1nc(C)c(-c2nc(Nc3cc(C)cc(N4CCOCC4)c3)ncc2C#N)s1
- Ki (CDK9/cyclin T1): 0.005 µM
- Ki (CDK2/Cyclin A2): 0.016 µM
- Ratio Ki (Homo sapiens [1]): 3
- GI50 (HCT-116): 0.49 µM
- GI50 (MCF7): 0.95 µM

SMILES: CNc1nc(C)c(-c2nc(Nc3cc(C)cc(N4CCNCC4)c3)ncc2C#N)s1
- Ki (CDK9/cyclin T1): 0.006 µM
- Ki (CDK2/Cyclin A2): 0.045 µM
- Ratio Ki (Homo sapiens [1]): 8
- GI50 (HCT-116): 0.08 µM
- GI50 (MCF7): 0.61 µM

SMILES: CNc1nc(C)c(-c2nc(Nc3cccc(N4CCOCC4)c3)ncc2Cl)s1
- Ki (CDK9/cyclin T1): 0.004 µM
- Ki (CDK2/Cyclin A2): 0.022 µM
- Ratio Ki (Homo sapiens [1]): 6
- GI50 (HCT-116): 0.43 µM
- GI50 (MCF7): 0.72 µM

The next lines start with the values.

- Ki (CDK9/cyclin T1): 0.032 µM
- Ki (CDK2/Cyclin A2): 0.281 µM
- Ratio Ki (Homo sapiens [1]): 9
- GI50 (HCT-116): 0.58 µM
- GI50 (MCF7): 5.28 µM
SMILES: CNc1nc(C)c(-c2ccnc(Nc3cccc(N4CCN(C(C)=O)CC4)c3)n2)s1

- Ki (CDK9/cyclin T1): 0.008 µM
- Ki (CDK2/Cyclin A2): 0.711 µM
- Ratio Ki (Homo sapiens [1]): 89
- GI50 (HCT-116): 0.83 µM
- GI50 (MCF7): 0.86 µM
- Ki [2]: 1.12 µM
- Ki [3]: 0.472 µM
- Ratio Ki (Homo sapiens [4]): 100
SMILES: CNc1nc(C)c(-c2nc(Nc3cccc(N4CCNCC4)c3)ncc2C)s1

- Ki (CDK9/cyclin T1): 0.007 µM
- Ki (CDK2/Cyclin A2): 0.087 µM
- Ratio Ki (Homo sapiens [1]): 12
- GI50 (HCT-116): 0.5 µM
- GI50 (MCF7): 0.83 µM
SMILES: CNc1nc(C)c(-c2nc(Nc3cccc(N4CCN(S(C)(=O)=O)CC4)c3)ncc2C)s1

- Ki (CDK9/cyclin T1): 0.091 µM
- Ki (CDK2/Cyclin A2): 0.68 µM
- Ratio Ki (Homo sapiens [1]): 8
- GI50 (HCT-116): 0.08 µM
- GI50 (MCF7): 0.07 µM
SMILES: CNc1nc(C(C)C)c(-c2ccnc(Nc3cccc(N4CCN(C(C)=O)CC4)c3)n2)s1

- Ki (CDK9/cyclin T1): 0.005 µM
- Ki (CDK2/Cyclin A2): 0.107 µM
- Ratio Ki (Homo sapiens [1]): 21
- GI50 (HCT-116): 0.66 µM
- GI50 (MCF7): 0.68 µM
SMILES: CNc1nc(C)c(-c2nc(Nc3cccc(N4CCN(C)CC4)c3)ncc2Cl)s1

- Ki (CDK9/cyclin T1): 0.095 µM
- Ki (CDK2/Cyclin A2): 1.22 µM
- Ratio Ki (Homo sapiens [1]): 13
- GI50 (HCT-116): 4.8 µM
- GI50 (MCF7): 25 µM
SMILES: CNc1nc(C)c(-c2nc(Nc3cccc(N4CCN(C(C)=O)CC4)c3)ncc2C(F)(F)F)s1

- Ki (CDK9/cyclin T1): 0.012 µM
- Ki (CDK2/Cyclin A2): 0.794 µM
- Ratio Ki (Homo sapiens [1]): 66
- GI50 (HCT-116): 0.55 µM
- GI50 (MCF7): 3.65 µM
SMILES: CNc1nc(C)c(-c2nc(Nc3cccc(N4CCN(C(C)=O)CC4)c3)ncc2C)s1

- Ki (CDK9/cyclin T1): 0.019 µM
- Ki (CDK2/Cyclin A2): 0.525 µM
- Ratio Ki (Homo sapiens [1]): 28
- GI50 (HCT-116): 2.12 µM
- GI50 (MCF7): 6.44 µM
SMILES: CNc1nc(C)c(-c2nc(Nc3cccc(N4CCNC(=O)CC4)c3)ncc2C)s1

- Ki (CDK9/cyclin T1): 0.01 µM
- Ki (CDK2/Cyclin A2): 0.444 µM
- Ratio Ki (Homo sapiens [1]): 44
- GI50 (HCT-116): 0.36 µM
- GI50 (MCF7): 0.45 µM
SMILES: CNc1nc(C)c(-c2nc(Nc3cccc(N4CCOCC4)c3)ncc2C)s1

- Ki (CDK9/cyclin T1): 0.187 µM
- Ki (CDK2/Cyclin A2): 2.07 µM
- Ratio Ki (Homo sapiens [1]): 11
- GI50 (HCT-116): 0.2 µM
- GI50 (MCF7): 0.42 µM
SMILES: CNc1nc(C)c(-c2ccnc(Nc3cc(N4CCN(C(C)=O)CC4)cc(N4CCN(C(C)=O)CC4)c3)n2)s1

- Ki (CDK9/cyclin T1): 0.034 µM
- Ki (CDK2/Cyclin A2): 0.087 µM
- Ratio Ki (Homo sapiens [1]): 2.5
- GI50 (HCT-116): 0.06 µM
- GI50 (MCF7): 0.08 µM
SMILES: CC(=O)N1CCN(c2cccc(Nc3ncc4c(n3)-c3sc(N)nc3CC4)c2)CC1

- Ki (CDK9/cyclin T1): 0.008 µM
- Ki (CDK2/Cyclin A2): 0.014 µM
- Ratio Ki (Homo sapiens [1]): 2
- GI50 (HCT-116): 0.07 µM
- GI50 (MCF7): 0.65 µM
SMILES: CNc1nc(C(F)(F)F)c(-c2ccnc(Nc3cccc(N4CCCNCC4)c3)n2)s1

- Ki (CDK9/cyclin T1): 0.0075 µM
- Ki (CDK2/Cyclin A2): 0.125 µM
- Ratio Ki (Homo sapiens [1]): 16
SMILES: CNc1nc(C)c(-c2nc(Nc3cccc(N4CCN(C(C)=O)CC4)c3)ncc2Br)s1

- Ki (CDK9/cyclin T1): 0.02 µM
- Ki (CDK2/Cyclin A2): 0.586 µM
- Ratio Ki (Homo sapiens [1]): 29
- GI50 (HCT-116): 1.29 µM
- GI50 (MCF7): 1.89 µM
SMILES: CNc1nc(C)c(-c2nc(Nc3cccc(N4CCN(C)CC4)c3)ncc2C)s1
